The results in this text go back to ChEMBL document CHEMBL2203171, “The use of small molecule probes to study spatially separated stimulus-induced signaling pathways” (Bioorg Med Chem Lett, 2012).

The source made the active and inactive calls. No cut-off for these calls is given here.

What all share (assay type): cell-based
For experiment [1], the target named is Toll-like receptor 2 (Mus musculus) (UniProt Q9QUN7). The experiment can be described thus: Inhibition of MyD88 recruitment to TLR2 in C57BL/6 mouse BMDM cells assessed as inhibition of HKSA-induced IkappaBalpha degradation up to 90 mins by Western blot analysis. The essentials:
(§1)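 Bone marrow macrophages from C57BL/6 mice, grown in 70% growth medium (DMEM, 10% FBS) plus 30% L929-conditioned medium and given fresh medium 12-14 h before stimulation. Stimuli: IL-1 40 ng/ml, HKSA ~10^8 cfu/ml, pI:pC 50 μg/ml or CpG 10 μg/ml, ± compound at 10 μM (final) added from a 200x DMSO stock. IκBα and p38 profiled by immunoblot. Three independent experiments, quantitated and normalized.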
(In general: In western blotting, separated proteins are transferred to a membrane and probed.)

In experiment [2] the target is T1, Inhibitor of nuclear factor kappa-B kinase subunit beta (Mus musculus) (UniProt O88351).
T1 sequence (whole entry): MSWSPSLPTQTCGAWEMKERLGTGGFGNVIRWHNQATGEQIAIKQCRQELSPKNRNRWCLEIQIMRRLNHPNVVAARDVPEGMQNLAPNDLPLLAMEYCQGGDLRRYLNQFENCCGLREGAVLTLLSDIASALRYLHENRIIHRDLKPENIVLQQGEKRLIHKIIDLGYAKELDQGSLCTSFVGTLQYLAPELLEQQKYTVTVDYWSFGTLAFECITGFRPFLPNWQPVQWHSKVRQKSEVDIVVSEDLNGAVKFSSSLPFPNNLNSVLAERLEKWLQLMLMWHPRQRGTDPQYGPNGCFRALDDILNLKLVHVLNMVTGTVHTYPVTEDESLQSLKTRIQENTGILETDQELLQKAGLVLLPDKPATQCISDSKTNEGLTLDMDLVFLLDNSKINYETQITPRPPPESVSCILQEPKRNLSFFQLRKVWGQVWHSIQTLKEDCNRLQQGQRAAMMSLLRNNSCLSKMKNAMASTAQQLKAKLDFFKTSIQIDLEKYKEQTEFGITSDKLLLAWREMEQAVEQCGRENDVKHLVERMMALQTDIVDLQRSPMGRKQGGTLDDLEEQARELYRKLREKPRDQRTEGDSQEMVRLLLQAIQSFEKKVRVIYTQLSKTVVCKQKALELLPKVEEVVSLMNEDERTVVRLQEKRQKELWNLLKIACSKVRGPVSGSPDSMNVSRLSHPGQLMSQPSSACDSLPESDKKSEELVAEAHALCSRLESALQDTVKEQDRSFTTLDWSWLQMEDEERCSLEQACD
Description: Inhibition of IKKbeta in C57BL/6 mouse BMDM cells assessed as inhibition of TNFalpha-induced IkappaBalpha phosphorylation at 25 uM after 5 mins by Western blot analysis. The essentials:
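C57BL/6 marrow-derived macrophages were cultured in 70% growth medium/30% L929-conditioned medium and refreshed 12-14 h before stimulation. Stimuli were TNF 40 ng/ml or LPS 100 ng/ml, ± compound at 25 μM from a 200x DMSO stock. Western blots tracked IKK, p38, IκBα and phospho-RelA. Results from three independent experiments were quantitated and normalized.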

The target in experiment [3] is T2, Toll-like receptor 9 (Mus musculus) (UniProt Q9EQU3).
T2 sequence (whole entry): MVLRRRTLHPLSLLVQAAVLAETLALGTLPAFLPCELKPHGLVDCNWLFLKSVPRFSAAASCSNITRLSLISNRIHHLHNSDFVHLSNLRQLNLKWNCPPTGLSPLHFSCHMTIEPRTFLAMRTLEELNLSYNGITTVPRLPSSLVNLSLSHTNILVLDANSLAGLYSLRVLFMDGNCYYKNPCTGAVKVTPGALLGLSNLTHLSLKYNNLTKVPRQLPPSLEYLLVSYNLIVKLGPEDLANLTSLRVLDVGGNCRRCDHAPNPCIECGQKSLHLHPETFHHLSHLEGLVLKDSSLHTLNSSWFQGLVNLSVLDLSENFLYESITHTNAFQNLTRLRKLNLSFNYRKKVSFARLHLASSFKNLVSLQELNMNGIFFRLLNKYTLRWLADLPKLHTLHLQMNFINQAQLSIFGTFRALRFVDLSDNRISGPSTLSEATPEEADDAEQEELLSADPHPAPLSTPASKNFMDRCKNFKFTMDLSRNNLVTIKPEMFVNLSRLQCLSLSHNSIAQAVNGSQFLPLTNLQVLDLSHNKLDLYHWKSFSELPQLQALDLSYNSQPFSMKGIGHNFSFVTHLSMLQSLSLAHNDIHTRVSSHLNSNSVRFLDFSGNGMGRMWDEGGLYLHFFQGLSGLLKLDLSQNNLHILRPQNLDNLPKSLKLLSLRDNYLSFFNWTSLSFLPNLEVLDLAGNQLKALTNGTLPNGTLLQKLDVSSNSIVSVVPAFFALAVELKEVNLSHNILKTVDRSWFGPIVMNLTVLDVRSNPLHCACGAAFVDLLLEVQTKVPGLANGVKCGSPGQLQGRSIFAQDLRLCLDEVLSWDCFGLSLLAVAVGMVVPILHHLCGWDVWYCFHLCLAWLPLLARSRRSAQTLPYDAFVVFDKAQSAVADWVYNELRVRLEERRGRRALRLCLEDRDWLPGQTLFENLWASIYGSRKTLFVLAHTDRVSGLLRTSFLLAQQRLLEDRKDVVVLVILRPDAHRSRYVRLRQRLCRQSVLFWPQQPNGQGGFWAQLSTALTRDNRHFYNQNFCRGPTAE
The experiment can be described thus: Inhibition of MyD88 recruitment to TLR9 in C57BL/6 mouse BMDM cells assessed as inhibition of CpG-induced IkappaBalpha degradation up to 90 mins by Western blot analysis. In a few lines:
as §1

The target of experiment [4] is T1, Inhibitor of nuclear factor kappa-B kinase subunit beta (Mus musculus). Description: Inhibition of IKKbeta in C57BL/6 mouse BMDM cells assessed as inhibition of LPS-induced IkappaBalpha phosphorylation at 50 uM up to 90 mins by Western blot analysis.
In experiment [5] the target is Toll-like receptor 2 (Mus musculus) (UniProt Q9QUN7). Description: Inhibition of MyD88 recruitment to TLR2 in C57BL/6 mouse BMDM cells assessed as inhibition of HKSA-induced IkappaBalpha phosphorylation up to 90 mins by Western blot analysis. In a few lines:
as §1

For experiment [6], the target named is T1, Inhibitor of nuclear factor kappa-B kinase subunit beta (Mus musculus). The experiment can be described thus: Inhibition of IKKbeta in C57BL/6 mouse BMDM cells assessed as inhibition of TNFalpha-induced IkappaBalpha degradation at 50 uM up to 90 mins by Western blot analysis.
Experiment [7] has the same target. Description: Inhibition of IKKbeta in C57BL/6 mouse BMDM cells assessed as inhibition of LPS-induced MCP1 […] at 25 uM by Northern blot analysis.

Chain of Toll-like receptor 2 (Mus musculus) (Q9QUN7 whole entry): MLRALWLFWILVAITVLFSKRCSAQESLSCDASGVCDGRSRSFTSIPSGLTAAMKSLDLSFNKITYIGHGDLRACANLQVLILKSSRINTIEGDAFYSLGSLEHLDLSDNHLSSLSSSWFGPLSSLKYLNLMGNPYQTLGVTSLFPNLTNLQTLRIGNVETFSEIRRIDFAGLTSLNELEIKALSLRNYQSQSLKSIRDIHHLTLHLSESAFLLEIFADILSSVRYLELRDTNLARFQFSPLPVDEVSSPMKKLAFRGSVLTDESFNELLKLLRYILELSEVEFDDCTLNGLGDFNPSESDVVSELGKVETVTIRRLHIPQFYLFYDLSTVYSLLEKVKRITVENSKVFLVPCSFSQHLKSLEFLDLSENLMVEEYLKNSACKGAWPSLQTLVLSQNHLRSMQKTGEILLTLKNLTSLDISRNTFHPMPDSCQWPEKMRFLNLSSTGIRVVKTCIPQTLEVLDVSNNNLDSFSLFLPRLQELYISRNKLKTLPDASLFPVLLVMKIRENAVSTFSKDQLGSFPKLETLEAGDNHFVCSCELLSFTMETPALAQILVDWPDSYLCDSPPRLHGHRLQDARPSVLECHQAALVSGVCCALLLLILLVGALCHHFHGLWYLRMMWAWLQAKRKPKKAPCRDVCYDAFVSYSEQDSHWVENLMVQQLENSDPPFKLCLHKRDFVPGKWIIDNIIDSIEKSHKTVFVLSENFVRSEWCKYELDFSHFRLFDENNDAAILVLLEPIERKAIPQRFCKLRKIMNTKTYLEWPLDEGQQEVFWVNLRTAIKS

In the case of `O=C(CCCCCCCC(=O)ON1C(=O)CCC1=O)Oc1ccc2cc(C(C(=O)NCc3ccccc3)N(C(=O)Cc3ccc4c(c3)OCO4)C3CC3)ccc2c1` (configuration not stated), the inhibition result in experiment [1], in experiment [3] and in experiment [5] was “Active” in each case. In experiment [2], the inhibition result was “inactive”. The “inhibition of IkappaBalpha phosphorylation (active/not active)” value (from here on “inhibition … (active/not active)”) in experiment [4] is “Active”.
Regarding `O=C(CCCCCN1C(=O)C=CC1=O)Oc1ccc2cc(C(C(=O)NCc3ccccc3)N(C(=O)Cc3ccc4c(c3)OCO4)C3CC3)ccc2c1` (configuration not stated), the inhibition result in experiment [1], in experiment [3], in experiment [7] and in experiment [5] was “Active” in each case. Besides, the inhibition entry in experiment [2] and in experiment [6] was “inactive” in each case. Also, the “inhibition … (active/not active)” value in experiment [4] was “Active”.
In the case of `O=C(CCCCCN1C(=O)CCC1=O)Oc1ccc2cc(C(C(=O)NCc3ccccc3)N(C(=O)Cc3ccc4c(c3)OCO4)C3CC3)ccc2c1` (configuration not stated), the inhibition entry in experiment [1], in experiment [3] and in experiment [5] was “Active” throughout. In experiment [2], the inhibition entry is “inactive”. In addition, the “inhibition … (active/not active)” value in experiment [4] is “inactive”.
